Data as given in article PMC4157762 (Bioconjugate Chemistry, 2014).

Columns and labels:
[1] = Dynamic light scattering; assay type: physicochemical; settings: DLS at stock concentration, 15 measurements, regularization fit
Procedure, shortened: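 Samples were spun 15 min at 18 000 g and measured at stock concentration at 100% laser power until intensity readings were consistent. 15 measurements per sample gave the size distribution by regularization fit. Effective radius and aggregation by intensity and by mass were reported. Controls were maleimide-capped XTEN (negative) and BSA (positive), with BSA re-measured after 10 min at 80 °C and 5 min on ice.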

[2] = tested on: HIV-1Ba-L; test: In vitro antiviral MAGI assay; assay type: cell-based; settings: read-out: IC50 for inhibition of virus replication, MAGI CCR5 cells, 48 h, β-galactosidase read-out (Gal-screen), triplicate
Procedure, shortened: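 MAGI CCR5 cells are HeLa-derived, express CXCR4, CD4 and CCR5, and carry an HIV-1 LTR–β-galactosidase reporter. Cells were plated at 1 × 10^4 per well and adhered overnight at 37 °C. Medium was replaced with the compound range (up to 10 nM), then HIV-1Ba-L was added. After 48 h, lysates were read with Gal-screen and expressed as % of the no-compound blank. Tested in triplicate with unmodified-peptide and capped-XTEN controls.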

[3] = assay type: physicochemical; settings: as E13; dimer peak of the precursor before conjugation
Procedure, shortened: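 Vydac C4 column (5 μm, 300 Å, 4.6 × 150 mm), ambient temperature, 1 mL/min. Equilibrated at 5% B, then a linear gradient of 5–50% B over 45 min. 20 μg protein injected. Absorbance read at 214 nm. The thiol-XTEN precursor was run before conjugation.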

[4] = dosed in rats; cited from earlier work

| Substance | aggregation by intensity [1] [%] | aggregation by mass [1] [%] | also measured |
| --- | --- | --- | --- |
| BSA (heat treated): heat-treated BSA, positive control for aggregation in DLS | 92.2 | 28 | – |
| BSA (not heat treated): BSA (Fermentas), DLS control before heat treatment | 0 | 0 | – |
| Enfuvirtide | – | – | IC50 [2]: 380 pM |
| SAGSPTPGTSESATPESGPGSEPATSGSETPGTSESATPESGPGSEPATSGSETPGTSESATPESGPGTSTEPSEGSAPGTSESATPESGPGSPAGSPTSTEEGSPAGSPTSTEEGSPAGSPTSTEEGTSESATPESGPGTSTEPSEGSAPGTSESATPESGPGSEPATSGSETPGTSESATPESGPGSEPATSGSETPGTSESATPESGPGTSTEPSEGSAPGSPAGSPTSTEEGTSESATPESGPGSEPATSGSETPGTSESATPESGPGSPAGSPTSTEEGSPAGSPTSTEEGTSTEPSEGSAPGTSESATPESGPGTSESATPESGPGTSESATPESGPGSEPATSGSETPGSEPATSGSETPGSPAGSPTSTEEGTSTEPSEGSAPGTSTEPSEGSAPGSEPATSGSETPTAEAAGCGTAEAASASR [XTEN-1] | – | – | C4 RPC retention time of suspected disulfide-bonded dimer [3]: 21.2 min |
| enfuvirtide | – | – | half-life in rats [4]: 2.8 h |
